Screening results: PubChem, several laboratories
Shown are actives, neighbours in structure and some others; about 5.2% of the full set was active somewhere.
ZTA DNA inh: blocks Epstein-Barr virus ZTA, an EBNA-1 counter-screen; P03206; ZTA-DNA binding, fluorescence polarization; inhibition, % at 11 µM; 320,000 compounds, 0.15% hits; in the data active = inhibition above about 33%
Target sequence (P03206 whole entry, looked up): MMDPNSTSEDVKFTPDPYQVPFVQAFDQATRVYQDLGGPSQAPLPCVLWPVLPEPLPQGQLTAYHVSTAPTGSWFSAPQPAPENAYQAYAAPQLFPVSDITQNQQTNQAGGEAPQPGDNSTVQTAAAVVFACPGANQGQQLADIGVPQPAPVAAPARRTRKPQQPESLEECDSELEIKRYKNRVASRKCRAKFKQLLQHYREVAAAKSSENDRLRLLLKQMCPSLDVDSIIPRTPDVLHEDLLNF
HCV NS3 hel inh: blocks Hepatitis C virus NS3 helicase unwinding; inhibition, % at 10.9 µM; 290,000 compounds, 0.56% hits; AID 1800; NS3 helicase DNA unwinding, Cy5 molecular beacon fluorescence;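 active = inhibition above the mean of all tested compounds plus 3 SD, set per campaign, cut at about 35% in these data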;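 note: 0% = DMSO wells and 100% = thioflavine S control wells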
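System: HCV NS3 helicase fragment; control set: DMSO and thioflavine S; technique: Cy5 fluorescence at 0 and 60 min, beacon hairpin quenching; reagent: beacon DNA duplex substrate plus ATP; replicates: singlicate; schedule: 1 h reaction at 25 °C, ATP-initiated; medium: MOPS buffer pH 6.5 with MgCl2, DTT, Tween20, BSA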
EBNA-1 inh: blocks EBNA-1 binding to DNA | inhibition, % at 14.8 µM | EBNA-1 DNA binding, fluorescence polarization | AID 1950 | 300,000 compounds, 0.34% hits; in the data active = inhibition above about 28%
M18AAP inhibitor: blocks P. falciparum M18 aspartyl aminopeptidase | recombinant PfM18AAP, H-Glu-NHMec fluorogenic cleavage | inhibition, % at 7.35 µM | 290,000 compounds, 1.2% hits;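 active = inhibition above the campaign mean inhibition over all tested compounds plus 3 SD, cut at about 28% in these data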;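 note: 0% = plate median of test compound wells and 100% = 2 mM ZnCl2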
HCV core dimer: HCV core protein dimerization inhibition | TR-FRET GST/Flag-core106 dimerization, 1536-well | inhibition, % at 5 µM | 300,000 compounds, 0.33% hits;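 active = inhibition above the mean of all tested compounds plus 3 SD, set per screening campaign, cut at about 45% in these data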
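Assay system – GST-tagged and Flag-tagged HCV core protein residues 1-106 · Quantity – core106 proteins, GST 13.5 nM and Flag 17 nM · Benchmarks – unlabelled core106 and no-GST-core106 wells · Read-out basis – percent inhibition of core106 dimerization signal · Detection – time-resolved FRET, ex 340 nm, em 617 and 671 nm · Schedule – 4 h at 22.5 °C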
ALR H2O2 inh: inhibitors of human sulfhydryl oxidase ALR | purified ALR, DTT oxidation, H2O2 HRP-luminol luminescence | AID 485317 | 290,000 compounds, 3.8% hits | inhibition, % (test concentration not listed) | P55789;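 active = mean replicate inhibition above about 79%, with every replicate also reaching it, limit read from the data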
Target sequence (P55789 whole entry, looked up): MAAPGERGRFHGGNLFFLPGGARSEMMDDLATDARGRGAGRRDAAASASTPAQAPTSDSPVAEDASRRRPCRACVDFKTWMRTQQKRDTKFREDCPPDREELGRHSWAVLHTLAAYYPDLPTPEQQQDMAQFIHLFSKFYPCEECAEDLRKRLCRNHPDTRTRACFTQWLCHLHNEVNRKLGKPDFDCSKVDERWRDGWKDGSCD
Numbers without * were called inactive; x = not tested or not shown.

SMILES	ZTA DNA inh	HCV NS3 hel inh	EBNA-1 inh	M18AAP inhibitor	HCV core dimer	ALR H2O2 inh
CCc1cccc(NC(=O)CCCn2c(=O)[nH]c3ccsc3c2=O)c1	-2	0	-2	-8	-6	-19
COc1cc(/C=C2/C(=O)ON=C2c2ccccc2)ccc1O	-9	2	3	2	-11	95*
CCCN1C(=O)c2ccccc2NC1c1ccc(OC)cc1O (stereo not given)	3	1	-15	-3	2	88*
COc1ccccc1N/N=C/c1c(CO)cnc(C)c1O	-26	-8	-5	7	-25	100*
O=C1CCCN1CCC(=O)N1CCCC(N2CCN(c3ccccc3F)CC2)C1 (stereo not given)	-5	4	2	-13	-2	7
CC(=O)/C(N)=N/Nc1cccc(Cl)c1	-3	1	7	-7	-24	99*
C=CCOc1ccc(/C=C\c2nc(O)c([N+](=O)[O-])c(=O)[nH]2)cc1OCC	13	25	10	6	-14	97*
O=S(=O)(Nc1ccc(N2CCOCC2)cc1)c1cccs1	6	3	-4	7	12	98*
COc1ccc(C(CNC(=O)c2ccc(NS(=O)(=O)c3ccc4c(c3)OCCO4)cc2)N(C)C)cc1 (stereo not given)	-16	x	0	x	-10	x
Cc1ccc(Sc2cnn(-c3ccccc3)c(=O)c2Cl)cc1	3	0	8	1	22	62
CCCCn1c(N)c(N(CCC(C)C)C(=O)C2CCCN(C(=O)c3ccc(Cl)cc3)C2)c(=O)[nH]c1=O (stereo not given)	3	x	-11	x	-2	-10
CCOC(=O)N1CCC(NC(=O)c2cc(-c3ccc(F)cc3)[nH]c2C)CC1	-9	-13	4	-8	-5	98*
COCc1cc(=O)n2[nH]cc(-c3ccsc3)c2n1	-8	5	-2	4	-16	99*
CSc1ncc(Cl)c(C(=O)Nc2cccc(Cl)c2)n1	-17	5	3	0	-5	-5
CCCNS(=O)(=O)c1ccc(OCC(=O)NCC2CCCO2)cc1 (stereo not given)	17	-5	9	-10	13	-4
Nc1cc(=O)[nH]c(=O)n1CCc1ccccc1	2	4	-3	23	-4	-1
COc1ccc(OCc2nnc(SCC(=O)Nc3cccc(C(C)=O)c3)o2)cc1	-6	x	x	x	x	99*
Cc1ccc(NC(=O)C2CCN(S(=O)(=O)c3c(C)noc3/C=C/c3ccco3)CC2)nc1	24	10	12	-9	8	10
COc1cc(C)c(N)cc1C(C)C	-5	0	-6	2	2	98*
Cc1c(C(=O)N2CCCCC2)c(S(=O)(=O)NCc2ccc(N(C)C)cc2)c(C)n1C	-1	-7	3	3	-3	98*
Oc1ccc(-c2nc(=S)[nH][nH]2)cc1	-13	2	3	18	4	x
CCCOc1ccc(/C=C/c2c([N+](=O)[O-])c(=O)n(C)c(=O)n2C)cc1	1	1	-7	-2	15	-1
CCN(CC)CCNc1ncnc2c1[nH]c1ccc(OC)cc12	10	1	4	12	-7	-3
COc1ccccc1NCc1cc(=O)oc2c(C)c(O)ccc12	-4	20	-6	12	11	56
CCOC(=O)C1=C(COC(=O)COc2ccc(Br)cc2)NC(=O)NC1C (stereo not given)	0	x	-5	x	-3	-5
SMILES	ZTA DNA inh	HCV NS3 hel inh	EBNA-1 inh	M18AAP inhibitor	HCV core dimer	ALR H2O2 inh
CCOc1cc(N2CCOCC2)c(OCC)cc1NC(=O)CN1CCCC1	6	-5	-2	-7	-12	x
O=C(c1ccc(CS(=O)Cc2ccccc2Cl)o1)N1CCN(c2ccccn2)CC1 (stereo not given)	-10	1	-18	-2	-4	99*
COc1ccc(CCNC(=O)CS(=O)Cc2nc(-c3cccs3)oc2C)cc1OC (stereo not given)	3	5	4	5	5	99*
CCOc1ccc(CC(=O)N2CCN=C2SCc2ccc([N+](=O)[O-])cc2)cc1	-8	14	-4	8	3	99*
CCOc1ccc(CN(C)C(=O)CN2C(=O)NC(c3ccccc3)(c3ccccc3)C2=O)cc1	14	x	x	x	x	x
C=CCn1c(NCc2ccco2)nc2ccccc21	x	-2	x	-1	x	17
COc1cc(/C=C2\SC(=S)N(CC(=O)O)C2=O)ccc1OC(=O)c1ccco1	1	3	-12	9	-10	99*
Cc1occc1-c1nnc(SCC(=O)c2cc3ccccc3oc2=O)o1	-5	28	6	3	20	98*
Nc1ccc(-c2nc3ccc(N)cc3[nH]2)cc1	-5	-38	6	22	-17	98*
CCOC(CNC(=O)C(=O)Nc1cc2c3c(c1)CCC(=O)N3CCC2)OCC	-9	4	-6	0	-4	0
Cc1cccc(/N=C/c2c(O)[nH]c3ccccc23)n1	-1	-11	-6	-5	-14	42
Cc1cc([N+](=O)[O-])nn1CCCC(=O)NCc1ccc(F)cc1	-12	1	-14	2	-2	x
O=C(NCc1ccc(Cl)cc1)C1CCCN(S(=O)(=O)c2cnc[nH]2)C1 (stereo not given)	-10	-11	6	2	2	94*
Cc1cc(OC(=O)c2ccccc2F)c([N+](=O)[O-])c(=O)[nH]1	-18	6	-1	11	-4	-3
COc1cc(/C=C/C(=O)OCC(=O)N2CC3(C)CC2CC(C)(C)C3)ccc1O (stereo not given)	9	-14	6	18	10	99*
Cc1ccc(C)c(NC(=O)NCCN2CCCCC2)c1	x	-3	x	-10	x	-2
CCN(CC)c1ccc(/C=C2\NC(=O)NC2=O)cc1	-13	13	-8	6	-44	99*
Cc1ccc(Cn2c(N/N=C/c3ccncc3)nc3c2c(=O)n(C)c(=O)n3C)cc1	5	28	-3	14	-5	97*
Cn1c(SCc2ccc([N+](=O)[O-])cc2)nc2c(c1=O)SCC2	10	10	2	-10	6	99*
O=C(NCc1ccc2c(c1)OCO2)c1cc(-c2ccccc2)c(N2CCOCC2)s1	4	-5	4	0	10	9
COC(=O)c1cc(N=CC2=C(O)CC(C)(C)CC2=O)cc(C(=O)OC)c1	-8	3	7	30*	12	1
CCN1C(=O)C(=O)N(CC(=O)NC(C)CCc2ccccc2)C1=O (stereo not given)	-6	x	x	x	x	x
O=[N+]([O-])c1ccccc1S(=O)(=O)n1cnc2ccccc21	0	4	-6	-15	-2	95*
